Data as given in ChEMBL document CHEMBL1212768, “Screening and quantification of the expression of antibiotic resistance genes in Acinetobacter baumannii with a microarray” (2010).
Converted amounts (≈) assume the structure as drawn.

Assays:
Format in all cases: functional
Acinetobacter baumannii [1] = test: Antibacterial activity against Acinetobacter baumannii BM4587 by antimicrobial susceptibility assay
Method in brief: (§1)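 MICs measured by Etest on Mueller-Hinton agar. Disk diffusion on the same medium was used for susceptibility screening. Strains were grown at 37°C in brain heart infusion broth or agar. Mutants were picked from antibiotic gradient plates, taking colonies growing above the normal MIC. Those resistant to several drug classes by diffusion were kept.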

Acinetobacter baumannii [2] = test: Antibacterial activity against Acinetobacter baumannii BM4454 by antimicrobial susceptibility assay; method in brief: as §1
Acinetobacter baumannii [3] = test: Antibacterial activity against multidrug-resistant Acinetobacter baumannii BM4665 by antimicrobial susceptibility assay; method in brief: as §1
Acinetobacter baumannii [4] = test: Antibacterial activity against multidrug-resistant Acinetobacter baumannii BM4666 by antimicrobial susceptibility assay; method in brief: as §1
Acinetobacter baumannii [5] = test: Antibacterial activity against Acinetobacter baumannii BM4467 by antimicrobial susceptibility assay; method in brief: as §1
Acinetobacter baumannii [6] = test: Antibacterial activity against multidrug-resistant Acinetobacter baumannii BM4668 by antimicrobial susceptibility assay; method in brief: as §1
Acinetobacter baumannii [7] = test: Antibacterial activity against Acinetobacter baumannii CIP70-10 by antimicrobial susceptibility assay; method in brief: as §1
Acinetobacter baumannii [8] = test: Antibacterial activity against multidrug-resistant Acinetobacter baumannii AYE by antimicrobial susceptibility assay; method in brief: as §1
Acinetobacter baumannii [9] = test: Antibacterial activity against multidrug-resistant Acinetobacter baumannii BM4675 by antimicrobial susceptibility assay; method in brief: as §1
Acinetobacter baumannii [10] = test: Antibacterial activity against multidrug-resistant Acinetobacter baumannii BM4676 by antimicrobial susceptibility assay; method in brief: as §1

Row | Compound | MIC (Acinetobacter baumannii [1]) | MIC (Acinetobacter baumannii [2]) | MIC (Acinetobacter baumannii [3]) | MIC (Acinetobacter baumannii [4]) | MIC (Acinetobacter baumannii [5]) | MIC (Acinetobacter baumannii [6]) | MIC (Acinetobacter baumannii [7]) | MIC (Acinetobacter baumannii [8]) | MIC (Acinetobacter baumannii [9]) | MIC (Acinetobacter baumannii [10])
1 | CO/N=C(\C(=O)N[C@@H]1C(=O)N2C(C(=O)[O-])=C(C[N+]3(C)CCCC3)CS[C@H]12)c1csc(N)n1 [CEFEPIME] | 0.75 µg/mL (≈ 1.56 µM) | 3 µg/mL (≈ 6.24 µM) | 8 µg/mL (≈ 16.6 µM) | 2 µg/mL (≈ 4.16 µM) | 1.5 µg/mL (≈ 3.12 µM) | 3 µg/mL (≈ 6.24 µM) | 1.5 µg/mL (≈ 3.12 µM) | > 256 µg/mL | 8 µg/mL (≈ 16.6 µM) | 32 µg/mL (≈ 66.6 µM)
2 | CO[C@H]1/C=C/O[C@@]2(C)Oc3c(C)c(O)c4c(O)c(c(/C=N/N5CCN(C)CC5)c(O)c4c3C2=O)NC(=O)/C(C)=C\C=C\[C@H](C)[C@H](O)[C@@H](C)[C@@H](O)[C@@H](C)[C@H](OC(C)=O)[C@@H]1C [RIFAMPIN] | 1.5 µg/mL (≈ 1.82 µM) | 2 µg/mL (≈ 2.43 µM) | 1.5 µg/mL (≈ 1.82 µM) | 3 µg/mL (≈ 3.65 µM) | 2 µg/mL (≈ 2.43 µM) | 3 µg/mL (≈ 3.65 µM) | 4 µg/mL (≈ 4.86 µM) | 16 µg/mL (≈ 19.4 µM) | > 32 µg/mL | 2 µg/mL (≈ 2.43 µM)
3 | C[C@H]1[C@H](NC(=O)/C(=N\OC(C)(C)C(=O)O)c2csc(N)n2)C(=O)N1S(=O)(=O)O [AZTREONAM] | 12 µg/mL (≈ 27.6 µM) | 16 µg/mL (≈ 36.7 µM) | 6 µg/mL (≈ 13.8 µM) | 32 µg/mL (≈ 73.5 µM) | 32 µg/mL (≈ 73.5 µM) | 48 µg/mL (≈ 110 µM) | 48 µg/mL (≈ 110 µM) | > 256 µg/mL | 32 µg/mL (≈ 73.5 µM) | 32 µg/mL (≈ 73.5 µM)
4 | CCN[C@@H]1C[C@H](N)[C@@H](O[C@H]2OC(CN)=CC[C@H]2N)[C@H](O)[C@H]1O[C@H]1OC[C@](C)(O)[C@H](NC)[C@H]1O [NETILMICIN] | 1.5 µg/mL (≈ 3.15 µM) | 16 µg/mL (≈ 33.6 µM) | 64 µg/mL (≈ 135 µM) | 1.5 µg/mL (≈ 3.15 µM) | 2 µg/mL (≈ 4.21 µM) | 2 µg/mL (≈ 4.21 µM) | 2 µg/mL (≈ 4.21 µM) | 48 µg/mL (≈ 101 µM) | 32 µg/mL (≈ 67.3 µM) | 12 µg/mL (≈ 25.2 µM)
5 | NCC[C@H](O)C(=O)N[C@@H]1C[C@H](N)[C@@H](O[C@H]2O[C@H](CN)[C@@H](O)[C@H](O)[C@H]2O)[C@H](O)[C@H]1O[C@H]1O[C@H](CO)[C@@H](O)[C@H](N)[C@H]1O [AMIKACIN] | 4 µg/mL (≈ 6.83 µM) | 8 µg/mL (≈ 13.7 µM) | 64 µg/mL (≈ 109 µM) | 6 µg/mL (≈ 10.2 µM) | 4 µg/mL (≈ 6.83 µM) | 8 µg/mL (≈ 13.7 µM) | 6 µg/mL (≈ 10.2 µM) | 96 µg/mL (≈ 164 µM) | 96 µg/mL (≈ 164 µM) | > 256 µg/mL
6 | O=C(N[C@H](CO)[C@H](O)c1ccc([N+](=O)[O-])cc1)C(Cl)Cl [CHLORAMPHENICOL] | 96 µg/mL (≈ 297 µM) | > 256 µg/mL | > 256 µg/mL | > 256 µg/mL | 96 µg/mL (≈ 297 µM) | > 256 µg/mL | 48 µg/mL (≈ 149 µM) | > 256 µg/mL | > 256 µg/mL | 128 µg/mL (≈ 396 µM)
7 | CN(C)c1cc(NC(=O)CNC(C)(C)C)c(O)c2c1C[C@H]1C[C@H]3[C@H](N(C)C)C(O)=C(C(N)=O)C(=O)[C@@]3(O)C(O)=C1C2=O [TIGECYCLINE] | 0.094 µg/mL (≈ 0.161 µM) | 3 µg/mL (≈ 5.12 µM) | 1.5 µg/mL (≈ 2.56 µM) | 0.38 µg/mL (≈ 0.649 µM) | 0.125 µg/mL (≈ 0.213 µM) | 0.5 µg/mL (≈ 0.854 µM) | 0.125 µg/mL (≈ 0.213 µM) | 1.5 µg/mL (≈ 2.56 µM) | 1.5 µg/mL (≈ 2.56 µM) | 1.5 µg/mL (≈ 2.56 µM)
8 | CCn1cc(C(=O)O)c(=O)c2cc(F)c(N3CCNCC3)cc21 [NORFLOXACIN] | 1.5 µg/mL (≈ 4.7 µM) | > 256 µg/mL | 12 µg/mL (≈ 37.6 µM) | 4 µg/mL (≈ 12.5 µM) | 1.5 µg/mL (≈ 4.7 µM) | 4 µg/mL (≈ 12.5 µM) | 2 µg/mL (≈ 6.26 µM) | > 256 µg/mL | > 256 µg/mL | 192 µg/mL (≈ 601 µM)
9 | O=C(O)c1cn(C2CC2)c2cc(N3CCNCC3)c(F)cc2c1=O [CIPROFLOXACIN] | 0.094 µg/mL (≈ 0.284 µM) | > 32 µg/mL | 0.5 µg/mL (≈ 1.51 µM) | 0.38 µg/mL (≈ 1.15 µM) | 0.125 µg/mL (≈ 0.377 µM) | 0.38 µg/mL (≈ 1.15 µM) | 0.125 µg/mL (≈ 0.377 µM) | > 32 µg/mL | > 32 µg/mL | 24 µg/mL (≈ 72.4 µM)
10 | CO/N=C(\C(=O)N[C@@H]1C(=O)N2C(C(=O)O)=C(COC(C)=O)CS[C@H]12)c1csc(N)n1 [CEFOTAXIME] | 3 µg/mL (≈ 6.59 µM) | 4 µg/mL (≈ 8.78 µM) | 4 µg/mL (≈ 8.78 µM) | 6 µg/mL (≈ 13.2 µM) | 4 µg/mL (≈ 8.78 µM) | 8 µg/mL (≈ 17.6 µM) | 12 µg/mL (≈ 26.3 µM) | > 256 µg/mL | > 256 µg/mL | 32 µg/mL (≈ 70.3 µM)
11 | C[C@@H](O)[C@H]1C(=O)N2C(C(=O)O)=C(SCCNC=N)C[C@H]12 [IMIPENEM ANHYDROUS] | 0.19 µg/mL (≈ 0.635 µM) | 0.25 µg/mL (≈ 0.835 µM) | 0.5 µg/mL (≈ 1.67 µM) | 0.19 µg/mL (≈ 0.635 µM) | 0.25 µg/mL (≈ 0.835 µM) | 0.25 µg/mL (≈ 0.835 µM) | 0.25 µg/mL (≈ 0.835 µM) | 1 µg/mL (≈ 3.34 µM) | 2 µg/mL (≈ 6.68 µM) | > 32 µg/mL
12 | NC[C@H]1O[C@H](O[C@H]2[C@H](O)[C@@H](O[C@H]3O[C@H](CO)[C@@H](O)[C@H](N)[C@H]3O)[C@H](N)C[C@@H]2N)[C@H](N)C[C@@H]1O [TOBRAMYCIN] | 0.75 µg/mL (≈ 1.6 µM) | 4 µg/mL (≈ 8.56 µM) | 16 µg/mL (≈ 34.2 µM) | 1 µg/mL (≈ 2.14 µM) | 1.5 µg/mL (≈ 3.21 µM) | 2 µg/mL (≈ 4.28 µM) | 2 µg/mL (≈ 4.28 µM) | 64 µg/mL (≈ 137 µM) | 12 µg/mL (≈ 25.7 µM) | 96 µg/mL (≈ 205 µM)
13 | CN(C)c1ccc(O)c2c1C[C@H]1C[C@H]3[C@H](N(C)C)C(O)=C(C(N)=O)C(=O)[C@@]3(O)C(O)=C1C2=O [MINOCYCLINE] | 0.064 µg/mL (≈ 0.14 µM) | 0.75 µg/mL (≈ 1.64 µM) | 0.125 µg/mL (≈ 0.273 µM) | 0.19 µg/mL (≈ 0.415 µM) | 0.064 µg/mL (≈ 0.14 µM) | 0.125 µg/mL (≈ 0.273 µM) | 0.047 µg/mL (≈ 0.103 µM) | 0.5 µg/mL (≈ 1.09 µM) | 8 µg/mL (≈ 17.5 µM) | 1 µg/mL (≈ 2.19 µM)
14 | CC(C)(O/N=C(\C(=O)N[C@@H]1C(=O)N2C(C(=O)[O-])=C(C[n+]3ccccc3)CS[C@H]12)c1csc(N)n1)C(=O)O [CEFTAZIDIME] | 4 µg/mL (≈ 7.32 µM) | 6 µg/mL (≈ 11 µM) | 3 µg/mL (≈ 5.49 µM) | 12 µg/mL (≈ 22 µM) | 8 µg/mL (≈ 14.6 µM) | 16 µg/mL (≈ 29.3 µM) | 6 µg/mL (≈ 11 µM) | > 256 µg/mL | > 256 µg/mL | > 256 µg/mL
15 | CC1(C)S[C@@H]2[C@H](NC(=O)[C@H](C(=O)O)c3ccsc3)C(=O)N2[C@H]1C(=O)O [TICARCILLIN] | 6 µg/mL (≈ 15.6 µM) | 8 µg/mL (≈ 20.8 µM) | 2 µg/mL (≈ 5.2 µM) | 16 µg/mL (≈ 41.6 µM) | 12 µg/mL (≈ 31.2 µM) | 24 µg/mL (≈ 62.4 µM) | 24 µg/mL (≈ 62.4 µM) | > 256 µg/mL | > 256 µg/mL | > 256 µg/mL
16 | CN(C)[C@@H]1C(O)=C(C(N)=O)C(=O)[C@@]2(O)C(O)=C3C(=O)c4c(O)cccc4[C@@](C)(O)[C@H]3C[C@@H]12 [TETRACYCLINE] | 1.5 µg/mL (≈ 3.38 µM) | 32 µg/mL (≈ 72 µM) | 3 µg/mL (≈ 6.75 µM) | 8 µg/mL (≈ 18 µM) | 3 µg/mL (≈ 6.75 µM) | 8 µg/mL (≈ 18 µM) | 1 µg/mL (≈ 2.25 µM) | 64 µg/mL (≈ 144 µM) | 32 µg/mL (≈ 72 µM) | 12 µg/mL (≈ 27 µM)
17 | GENTAMICIN | 1 µg/mL | 6 µg/mL | 12 µg/mL | 1.5 µg/mL | 1.5 µg/mL | 1.5 µg/mL | 1.5 µg/mL | > 256 µg/mL | 24 µg/mL | > 256 µg/mL
